Here are results for two molecules from paper PMC4245089 (International Journal of Nanomedicine, 2014).

Broadly, the IC50 is the midpoint of a concentration-inhibition curve.

Structures are written as SMILES. Several values for one entry are separate records, joined by “and”; a condition that tells them apart may be missing. Equal values may be shown once. Entries after “also recorded” stand apart in the source; their conditions may differ.

Data set [1] concerns P. falciparum 3D7 strain (chloroquine sensitive). Put plainly: Growth inhibition of blood-stage P. falciparum 3D7 by microscopy. It is filed as cell-based, Plasmodium falciparum. The method, boiled down: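 Human RBCs were infected with synchronized 3D7 ring stages and held at 10% hematocrit and 2% parasitemia, with medium changed every 24 h. Ten concentrations were run in duplicate, and stage of action was tested at 2.5 μM. Giemsa smears were read at 48 and 72 h. Percent parasitemia was taken as infected/total RBCs over at least ten fields. Dead parasites were scored by lost membrane, shrinkage or unstained cytoplasm.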

Data set [2] in a line: Aqueous dispersibility and storage stability of lyophilized powder. It is filed as physicochemical.
The subject of another data set is P. berghei-ANKA. Put plainly: Dose kinetics / antimalarial efficacy in P. berghei-ANKA-infected C57BL/6 mice. Format: in vivo, Plasmodium berghei. To be noted: oral, 10 mg/kg body weight. The method, boiled down:
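C57BL/6 mice were infected intravenously with 2.5×10^6 P. berghei-ANKA parasites. Oral dosing began 24 h post-infection and ran twice weekly for 1 month at 10, 20 and 40 mg/kg body weight. Parasitemia was counted every fourth day, and mean survival days were recorded. Optimum dose was set by Peterson's test and mortality rate. Data are mean ± SEM, n=6.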

The subject of the next data set is parasitized erythrocytes. The data set is described as follows: Nanotized curcumin uptake assay by fluorimetry, parasitized erythrocytes. It is filed as cell-based. As to conditions: treated (parasitized) cultures, 1 μM.
Data set [3] has as its system Human fibroblast L-929 cells. The data set is described as follows: Cell viability assay. It is filed as cell-based. As to conditions: 8.11-129.88 μmol/L; 24, 48 and 72 hours. The gist of the method: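 L-929 fibroblasts seeded at 1×10^4 cells/well in DMEM. Exposed to native or nanoparticle test compound at 8.11–129.88 μmol/L for 24, 48 and 72 h. MTT (12 mM) added for 2 h at 37°C. Formazan dissolved in DMSO for 1 h at 37°C in the dark. Absorbance read at 595 nm.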

The test system of data set [4] is P. berghei-ANKA-infected C57BL/6 mice. The data set is described as follows: Liver and kidney function tests. It is filed as in vivo. As to conditions: serum.
The test system of the next data set is uninfected erythrocytes. The data set is described as follows: Nanotized curcumin uptake assay by fluorimetry, uninfected erythrocytes. As to conditions: 1 μM. Format: cell-based.
The conditions of data set [5]: mice, oral.
Setting [6] is: day 6, curcumin forms 20 mg/kg oral biweekly.
Where [7] appears, read: day 15, curcumin forms 20 mg/kg oral biweekly.
Setting [8] is: day 21, curcumin forms 20 mg/kg oral biweekly.

Turning to `COc1cc(C=CC(=O)CC(=O)C=Cc2ccc(O)c(OC)c2)ccc1O` [native curcumin, 1,7-bis(4-hydroxy 3-methoxyphenyl)-1,6-heptadiene-3,5-dione], the IC50 in data set [1] (Plasmodium falciparum, 3D7, read-out: IC50 for growth inhibition of parasites) was found to be 5 µM. In data set [1] (synchronized ring stage culture, 2.5 μM, 72 hours), this molecule had a parasites eradicated of 60%. Moreover, the “dispersibility / solubility in water” value in data set [2] is on record as “only soluble in organic solvents such as dimethyl sulfoxide; also recorded: completely insoluble in water”. Besides, the “survival (to day)” value with P. berghei-ANKA is listed as 20 days. The “concentration found inside the cells” value in the data set with parasitized erythrocytes (first growth cycle, n=3) was 300 nM. Also, the “concentration found inside the cells” value with parasitized erythrocytes (second growth cycle) stood at 250 nM. Further, the “cytotoxicity (growth inhibition of L-929 cells)” value in data set [3] is given as “marginal cytotoxic effects”. Also, in data set [4] (setting [6]), the ALP came out at 30.72±2.92 KA units; the Bilirubin is 1.6 mg/dL and 1.60 ± 0.36 mg/dL; the Creatinine is 3.29 ± 0.37 mg/dL; the SGOT activity is on record as 66.43±0.65 U/L. Moreover, in data set [4] (setting [6]), the SGPT activity worked out at 98.34±4.68 U/L and the Urea stood at 54.24 ± 2.37 mg/dL. In data set [4] (setting [7]), this molecule returned an ALP of 28.81±2.65 KA units, a Bilirubin of 2.19 ± 0.20 mg/dL, a Creatinine of 2.90 ± 0.46 mg/dL and an SGOT activity of 72.80±0.71 U/L. Further, in data set [4] (setting [7]), the SGPT activity is given as 102.69±5.71 U/L and the Urea was found to be 61.72 ± 2.61 mg/dL. In data set [4] (setting [8]), the ALP worked out at 36.91±2.67 KA units; the Bilirubin is 2.10 mg/dL and 2.10 ± 0.25 mg/dL; the Creatinine turned out to be 2.70 ± 0.51 mg/dL; the SGOT activity was 75.71±0.47 U/L. Besides, in data set [4] (setting [8]), the SGPT activity came to 136.31±6.45 U/L and the Urea turned out to be 87.46 ± 2.54 mg/dL. In addition, the “concentration found inside the cells” value with uninfected erythrocytes (first growth cycle, n=3) stood at 240 nM. The “concentration found inside the cells” value in the data set on uninfected erythrocytes (second growth cycle) came to 100 nM. In data set [5], the “time post-feeding until which curcumin was present/detectable in plasma” value turned out to be 15 h.
In data set [4] (setting [6]), `CCN(CC)CCCC(C)Nc1ccnc2cc(Cl)ccc12` (stereo not drawn) [chloroquine] displayed an ALP of 16.4±2.61 KA units, a Bilirubin of 1.15 ± 0.16 mg/dL, a Creatinine of 2.10 ± 0.24 mg/dL and an SGOT activity of 36.20±0.72 U/L. In data set [4] (setting [6]), this molecule displayed an SGPT activity of 39.41±4.32 U/L and a Urea of 50.32 ± 2.43 mg/dL. In data set [4] (setting [7]), the ALP is 10.6±2.31 KA units, the Bilirubin came to 1.82 ± 0.18 mg/dL, the Creatinine came to 1.60 ± 0.27 mg/dL and the SGOT activity is reported as 33.31±0.61 U/L. In data set [4] (setting [7]), the SGPT activity is reported as 32.34±3.42 U/L and the Urea amounted to 40.82 ± 2.51 mg/dL. Also, in data set [4] (setting [8]), the Bilirubin was 0.60 ± 0.24 mg/dL, the Creatinine turned out to be 1.23 ± 0.17 mg/dL, the SGOT activity stood at 14.14±0.51 U/L and the SGPT activity is recorded as 30.17±3.61 U/L. In data set [4] (setting [8]), this molecule registered a Urea of 33.44 ± 2.56 mg/dL.
